Hits are enriched below; roughly 3% of the tested compounds scored in any of these assays.
MEKK2 mut-MEK5 = signal of MEK5 binding to mutant human MEKK2 PB1 domain. percent response, % at 10 µM. AID 1530. 0.35% of 290,000 active. bead flow cytometry, Alexa488-MEK5 binding to MEKK2 mutant; in the data active means percent response above about 24%, passing the limit was not always enough
UCH37 DUB inh = inhibitors of human deubiquitinating enzyme UCH37 | Q9Y5K5 | inhibition, % (no concentration beside the values) | AID 588478 | 0.33% of 330,000 active | purified proteasome/UCH37, Ub-AMC cleavage fluorescence;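 active means mean inhibition over replicate wells above about 20%, limit read from the data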;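 further: 0% = compound-free wells with enzyme and 100% = wells lacking proteasome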
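System: Proteasome-associated human UCH37 deubiquitinase; Input: 0.15 nM proteasome in added enzyme buffer; Also added: Ub-AMC substrate from 1 µM stock; Incubation: 30 min compound-proteasome preincubation then 25 min substrate reaction, room temperature; Detection: fluorescence, ex 355 nm, em 460 nm; Read-out: % inhibition of Ub-AMC cleavage fluorescence; Benchmarks: no-proteasome and no-compound wells.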
Apaf-1 inh = inhibitors of human Apaf-1 apoptosome | reconstituted apoptosome caspase-3 activity, DEVD-Rh110 fluorescence | inhibition, % at 20 µM | 0.71% of 330,000 active | AID 489030; active means inhibition of at least 40% at 20 µM;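 further: plate controls were DMSO wells for no effect and DEVD-CHO caspase inhibitor wells for full effect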
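Medium: Hepes buffer, pH 7.5 / System: biochemical Apaf-1 apoptosome reconstitution / Measured by: Rh110 fluorescence, excitation 480 nm, emission 540 nm / Times: compound with Apaf-1, dATP, procaspase-3 30 min, then 50 min reaction, room temperature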
MEKK3 PB1 HTS = raises or lowers MEK5 binding to the human MEKK3 PB1 domain. AID 1529. 1.4% of 290,000 active. binding response (% of control), % at 10 µM. bead-based flow cytometry, Alexa488-MEK5 binding to MEKK3; actives lie on both sides; 0 = blocked by unlabeled MEK5, 100 = vehicle;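 active means binding response more than 3 SD above or below the average of its plate-row segment, actives on both sides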;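 further: Alexa488 bead fluorescence after subtracting the streptavidin-only scavenger bead signal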
Target sequence (Q99759 whole entry, looked up, the tested form may be a part): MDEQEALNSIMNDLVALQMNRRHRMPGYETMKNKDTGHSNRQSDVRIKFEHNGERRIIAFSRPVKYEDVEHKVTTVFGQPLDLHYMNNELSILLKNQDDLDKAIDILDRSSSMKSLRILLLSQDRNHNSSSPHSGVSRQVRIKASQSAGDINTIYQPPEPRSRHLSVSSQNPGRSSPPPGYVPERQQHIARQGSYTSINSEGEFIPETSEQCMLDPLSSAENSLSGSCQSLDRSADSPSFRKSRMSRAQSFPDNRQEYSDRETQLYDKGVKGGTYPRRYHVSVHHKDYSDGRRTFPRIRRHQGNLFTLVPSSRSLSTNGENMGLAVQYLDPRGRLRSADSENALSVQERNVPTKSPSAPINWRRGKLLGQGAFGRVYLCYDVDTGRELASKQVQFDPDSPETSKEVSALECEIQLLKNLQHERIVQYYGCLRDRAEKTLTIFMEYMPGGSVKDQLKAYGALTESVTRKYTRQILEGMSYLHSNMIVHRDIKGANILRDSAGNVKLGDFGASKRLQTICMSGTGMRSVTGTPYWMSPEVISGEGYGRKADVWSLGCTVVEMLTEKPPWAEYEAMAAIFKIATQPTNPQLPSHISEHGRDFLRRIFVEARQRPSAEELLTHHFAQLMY
UBC13 polyUb = blocks human UBC13 polyubiquitin chain formation. P61088. TR-FRET. inhibition, % at 20 µM. 0.47% of 330,000 active. AID 485273; in the data active means inhibition above about 45%, passing the limit was not always enough
MEKK2 WT-MEK5 = raises or lowers MEK5 binding to wildtype human MEKK2 PB1 domain; Q9Y2U5; bead flow cytometry, Alexa488-MEK5 binding to MEKK2 WT; actives lie on both sides; binding response (% of control), % at 10 µM; 1.1% of 290,000 active; in the data active means binding response below about 67% or above about 130%
MEKK2wt confirm = raises or lowers MEK5 binding to wildtype human MEKK2, retest | shares compounds with MEKK3 PB1 HTS | bead flow cytometry, Alexa488-MEK5 binding to MEKK2 WT; actives lie on both sides | binding response (% of control), % at 10 µM | 2.4% of 5,900 active | AID 1892; in the data active means binding response below about 16% or above about 210%; inactive means in between
MEKK2mut confirm = signal of MEK5 binding to mutant human MEKK2, retest | shares compounds with MEKK3 PB1 HTS | bead flow cytometry, Alexa488-MEK5 binding to MEKK2 mutant | percent response, % at 10 µM | 2% of 5,900 active | AID 1893; in the data active means percent response mostly above about 71%, no sharp cut-off; inactive means mostly below about 38%;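 further: higher means compound restores mutant binding toward wildtype level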
MEKK3-MEK5 inh = confirmation of inhibitors of MEK5 binding to human MEKK3; shares compounds with MEKK3 PB1 HTS; bead flow cytometry, Alexa488-MEK5 binding to MEKK3; stronger effect = lower value; binding response (% of control), % at 10 µM; 1.8% of 5,900 active;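 active means binding response below 72% of control, or above a set upper limit, though filed actives all read lower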;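 further: 100% = DMSO only wells and 0% = binding blocked by excess unlabeled MEK5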
An asterisk follows results filed as active; / = no result shown; [ ] = dose if it differs, or a comment.

SMILES	MEKK2 mut-MEK5	UCH37 DUB inh	Apaf-1 inh	MEKK3 PB1 HTS	UBC13 polyUb	MEKK2 WT-MEK5	MEKK2wt confirm	MEKK2mut confirm	MEKK3-MEK5 inh
NS(=O)(=O)c1ccc(N=Nc2c(O)c(C(=O)O)cc3ccccc23)cc1	-39	11	28	65*[inhibitor]	-261	69	96	-4	98
O=C(Nc1cccc([N+](=O)[O-])c1)c1ccncc1	-1	5	9	141*	-4	101	98	-5	100
COc1ccc(CNC(=O)CC23CC4CC(CC(C4)C2)C3)cc1OC	2	5	-2	102	4	105	/	/	/
CSCC[C@H](NC(=O)C1CCCC1)c1nc2ccccc2[nH]1	-16	5	2	69*[inhibitor]	1	68	108	5	104
COc1ccc(CCn2c(NN=C3CCCCC3)nc3c2c(=O)[nH]c(=O)n3C)cc1	-9	/	-3	65*[inhibitor]	-53	57*[inhibitor]	99	-1	97
COc1ccc(Cc2nnc(CCc3ccccc3)s2)cc1	-5	3	6	103	12	98	/	/	/
CC(=O)Nc1nonc1NC(=O)c1ccc(F)cc1	-2	3	1	109	-8	105	/	/	/
Cc1ccccc1NC(=O)COC(=O)C1(C)CC1(Cl)Cl (stereo not given)	-20	0	-9	2.0*[inhibitor]	2	1.0*[inhibitor]	93	-10	89
O=C(O)COc1ccccc1Cc1ccccc1	5	6	1	102	-10	103	/	/	/
NC(=O)CCN1CCCCC1	-10	-2	-1	98	0	91	/	/	/
CCCCOP(=O)(OCCCC)C(Nc1ccccc1)c1ccc2c(c1)OCO2 (stereo not given)	1	2	/	144*	/	113	99	0	102
CCn1c(SCC(=O)NNC(=O)c2ccccc2)nnc1-c1ccco1	-13	3	0	73*[inhibitor]	4	68	99	-6	99
CCn1c(=O)c2ccccc2n(Cc2ccccc2C)c1=O	4	3	-9	103	7	102	/	/	/
Cc1ccc(S(=O)(=O)Nc2ccc(NC(=O)Nc3cccc(C(F)(F)F)c3)cc2)cc1	54*	5	30	109	-16	171*	176	36	97
O=C(O)COc1ccccc1/C=N/NC(=O)CSc1nc2ccccc2n1Cc1ccc(Cl)cc1	-28	/	12	50*[inhibitor]	-9	57	103	6	106
COc1cc(/C=N/NC(=O)c2cccnc2)cc(Br)c1O	18	/	-15	104	-4	107	/	/	/
Nc1ccc(O)c2c1C(=O)c1ccccc1C2=O	4	/	-4	93	-220	88	/	/	/
Cc1ccccc1NC(=O)CSCCN1C(=O)c2ccccc2C1=O	-1	1	-4	74*[inhibitor]	12	97	98	0	99
CC1CC2=C(C(=O)O1)C(c1ccccc1)Nc1ccccc1N2 (stereo not given)	-1	8	-9	79	-4	98	/	/	/
CC1CCc2c(C(=O)NCC3CCCO3)csc2C1 (stereo not given)	1	-1	-24	99	2	96	/	/	/
O=S(=O)(O)c1ccc(N=NNc2ccc(Br)cc2)cc1	2	20	3	103	0	105	/	/	/
Cc1ccc(Nc2nc(N)c3ccccc3n2)cc1C	17	-5	23	107	12	138*	138	22	107
COc1cccc(N2C(=O)Nc3ccccc3C2(O)C(=O)NCc2ccc3c(c2)OCO3)c1 (stereo not given)	10	4	1	123*	-7	127	105	1	102
CC1C=CCC2C(=O)N(c3ccc(OC(=O)c4cccs4)cc3)C(=O)C12 (stereo not given)	-6	4	-6	99	0	92	/	/	/
COCCn1c(SCc2ccc(OC)c(F)c2)nc2ccccc2c1=O	7	3	11	156*	7	134	101	2	103
SMILES	MEKK2 mut-MEK5	UCH37 DUB inh	Apaf-1 inh	MEKK3 PB1 HTS	UBC13 polyUb	MEKK2 WT-MEK5	MEKK2wt confirm	MEKK2mut confirm	MEKK3-MEK5 inh
O=C(O)c1nnn(-c2ccc([N+](=O)[O-])cc2)c1-c1ccccc1	1	4	-6	96	8	98	/	/	/
CCOc1ccc(-n2c(COc3ccccc3)nnc2SCC(N)=O)cc1	5	4	8	122*	-2	106	98	-2	103
CN(C(=O)NC(=O)C1=C(N2CCOCC2)/C(=C/c2ccccc2)CC1)S(C)(=O)=O	-28	-488	-8	2.0*[inhibitor]	3	-2.0*[inhibitor]	107	9	102
COc1ccc(C(=O)Cc2ccc(OC)c(OC)c2)cc1	3	0	-20	104	2	102	/	/	/
OC(c1cc(C(F)(F)F)nc2c(Cl)cc(Cl)cc12)C1CCCCN1 (stereo not given)	15	6	8	107	7	125	/	/	/
COc1ccc(C2CC(c3cccs3)=NN2S(C)(=O)=O)cc1 (stereo not given)	7	0	-15	100	-4	87	/	/	/
CCCNC(=S)NC1CC2CCC(C1)N2Cc1ccccc1 (stereo not given)	-11	1	-15	82*[inhibitor]	-6	88	101	1	98
Cc1ccc2sc(N(CCCN(C)C)C(=O)c3nc4ccccc4s3)nc2c1C	33	-92	-2	103	22	144*	196	63	111
Cc1ccc(C2=NN(C(=O)CSc3nccn3C)C(c3ccco3)C2)cc1 (stereo not given)	4	2	10	100	-1	106	/	/	/
Cc1ccc(-c2nc3ccccc3c(=O)n2NC(=O)c2cccs2)cc1	1	4	0	129*	2	104	99	0	101
CCOc1cccc(OCCOCCOc2ccccc2C(C)=O)c1	2	-1	6	193*	1	111	95	4	100
C=CCC(NCc1ccco1)c1ccc(OC)cc1OC (stereo not given)	-6	1	-4	92	3	93	/	/	/
